Published values from different studies.
Lines come from different studies, so protocols differ.
BACE1: Beta-secretase 1 (BACE1, Homo sapiens, UniProt P56817)
RXFP3: Relaxin-3 receptor 1 (RXFP3, Homo sapiens, UniProt Q9NSD7)
BRAF: Serine/threonine-protein kinase B-raf (BRAF, Homo sapiens, UniProt P15056)
ELANE: Neutrophil elastase (ELANE, Homo sapiens, UniProt P08246)
Delta-aminolevulinic acid dehydratase C162A/K59N: Delta-aminolevulinic acid dehydratase (Homo sapiens, UniProt P13716, C162A/K59N)
SMUG1: SMUG1 (Homo sapiens, UniProt Q53HV7)
ROS1: Proto-oncogene tyrosine-protein kinase ROS (ROS1, Homo sapiens, UniProt P08922)

The IC50 of `NC1=NCC(c2cccc3ccccc23)OC1` (stereo not drawn) is reported as 1100 µM (BACE1; enzyme activity; inhibitor; FRET; pH 5).
For `Cc1ccccc1-c1noc(-c2ccc(NC(=O)C3CC(=O)N(Cc4cccnc4)C3)cc2)n1` (stereo not drawn), the IC50 was over 10 µM (RXFP3; cAMP; antagonist; TR-FRET).
For `COc1ccc2c(Oc3ccc4c(C(=O)Nc5ccccc5N)cccc4c3)ccnc2c1`, the IC50 was over 0.5 µM (BRAF; enzyme activity; inhibitor).
`CC(C)(C)n1nc(-c2ccc3nc(OC4CC4)ccc3c2)c(C(N)=O)c1N` has an IC50 of over 10 µM (BRAF; cell-free assay).
With `CCC(C)(O)C(=O)N1CCC(NC(=O)Nc2ccc(OC(F)(F)F)c(F)c2)CC1` (stereo not drawn) the IC50 was 0.013 µM (Bifunctional epoxide hydrolase 2 (Ephx2, Mus musculus, UniProt P34914); enzyme activity; inhibitor).
With `CCCc1cc2cc(-n3nc(C)c4c3CC(C)(C)CC4=O)cc(N[C@H]3CC[C@H](O)CC3)c2c(=O)[nH]1` the IC50 was over 50 µM (Endoplasmin (HSP90B1, Canis lupus familiaris, UniProt P41148); ligand displacement; FP).
For `CC(C)C[C@H](NC(=O)[C@@H]1COCCCCCCCC(=O)N2CCC[C@H]2C(=O)N1)C(=O)[C@@]1(C)CO1`, the IC50 was over 10 µM (Proteasome Macropain subunit MB1 (PSMB5, Homo sapiens, UniProt P28074); enzyme activity; inhibitor; fluorescence).
`O=c1oc2c(O)c(O)cc3c(=O)oc4c(O)c(O)cc1c4c23` gave an IC50 of 0.081 µM (DNA polymerase iota (Homo sapiens, UniProt Q9UNA4); enzyme activity; inhibitor).
With `Cc1cccc(C(=O)Oc2cnnc3ccc([N+](=O)[O-])cc23)c1` the IC50 was 0.59 µM (ELANE; enzyme activity; inhibitor; fluorescence).
With `Cc1ncsc1-c1ccc(CNC(=O)[C@@H]2C[C@H](O)CN2C(=O)[C@@H](NC(=O)C2(F)CC2)C(C)(C)C)c(OCCc2ccc(CN3CCN(c4cc(-c5ccccc5O)nnc4N)CC3)cc2)c1` the IC50 was 1.3 µM (SWI/SNF-related matrix-associated actin-dependent regulator of chromatin subfamily A member 2, bromodomain (SMARCA2, Homo sapiens, UniProt P51531); ligand displacement; TR-FRET).
The IC50 of `COc1ccc2c(c1)OC1Oc3cc(O)c(CC=C(C)C)c(O)c3C(=O)C21O` (stereo not drawn) is reported as 91 µM (BACE1; enzyme activity; inhibitor).
`O=C(Nc1ccc(-c2nc(-c3ccc(Br)cc3)no2)cc1)C1CC(=O)N(Cc2cccnc2)C1` (stereo not drawn) has an IC50 of 3.08 µM (RXFP3; cAMP; antagonist; TR-FRET).
The IC50 of `CC(C)c1cc(NC(=O)Nc2ccc(F)c(F)c2)n(-c2ccccc2)n1` is reported as 2.5 µM (Kir3.1/Kir3.2 (Homo sapiens, UniProt P48051+P48549); ion flux; inhibitor).
With `Cc1c(Cl)cccc1Nc1ccccc1C(=O)O` the IC50 was 2.1 µM (Delta-aminolevulinic acid dehydratase C162A/K59N; enzyme activity; inhibitor; absorbance; pH 8; with preincubation).
`COc1cc(NC(=O)N2CCC(n3c(=O)[nH]c4c(Br)cccc43)CC2)ccc1C` has an IC50 of over 100 µM (SMUG1; enzyme activity; inhibitor).
`C=CC(=O)Nc1cc(Nc2nccc(Nc3cc(Cl)c(F)cc3C(C)(C)O)n2)c(OC)cc1N1CC[C@@H](N(C)C)C1` gave an IC50 of 0.937 µM (ROS1; enzyme activity; inhibitor; with preincubation).
`C[C@@H]1COCCN1c1nc(-c2cnc(N)nc2C(F)F)nc(N2CCOCC2)n1` has an IC50 of 0.0324 µM (Serine/threonine-protein kinase mTOR (MTOR, Homo sapiens, UniProt P42345); ligand displacement; TR-FRET).
For `CCOC(=O)c1nn(C(=O)C2CC2)c2ccccc2c1=O`, the IC50 was 0.58 µM (ELANE; enzyme activity; inhibitor; fluorescence).
`[N-]=[N+]=N[C@H](CC(=O)NO)Cc1ccc(O)cc1` gave an IC50 of 59 µM (Endoplasmic reticulum aminopeptidase 2 (ERAP2, Homo sapiens, UniProt Q6P179); enzyme activity; inhibitor; fluorescence).
`CN1CCCN=C1/C=C/c1cccc(O)c1` gave an IC50 of 18 µM (Delta-aminolevulinic acid dehydratase C162A/K59N; enzyme activity; inhibitor; absorbance; pH 8; with preincubation).
With `O=C1N[C@H](C(=O)O)CS1` the IC50 was about 900 µM (Hydroxycarboxylic acid receptor 2 (HCAR2, Homo sapiens, UniProt Q8TDS4); ligand displacement; radioligand; cell membranes).
The IC50 of `CCC(C)n1ncn(-c2ccc(N3CCN(c4ccc(OCC5COC(Cn6cncn6)(c6ccc(Cl)cc6Cl)O5)cc4)CC3)cc2)c1=O` (stereo not drawn) is reported as 31.1 µM (Vasopressin V2 receptor (AVPR2, Homo sapiens, UniProt P30518); calcium signal; antagonist).
`O=C(Nc1ccc(Cl)cc1)N1CCC(n2c(=O)[nH]c3c(Br)cccc32)CC1` has an IC50 of over 100 µM (SMUG1; enzyme activity; inhibitor).
`C=CC(=O)Nc1cc(Nc2nccc(-c3cn(C4CC4)c4ccccc34)n2)c(OC)cc1N(C)CCN(C)C` has an IC50 of 0.00084 µM (Epidermal growth factor receptor (EGFR, Homo sapiens, UniProt P00533, D761Y); enzyme activity; inhibitor; TR-FRET).
`CCn1ncc2c1-c1cnc(N)c(c1)O[C@H](C)c1cc(F)ccc1-c1nn(C)nc1C2` gave an IC50 of 0.044 µM (Muscle, skeletal receptor tyrosine-protein kinase (MUSK, Homo sapiens, UniProt O15146); enzyme activity; inhibitor; radiometric).
The IC50 of `CC(=O)N[C@H]1CSSC[C@@H](C(=O)N[C@@H](Cc2c[nH]c3ccccc23)C(N)=O)NC(=O)[C@@H](Cc2ccccc2)NC(=O)[C@H](CCCNC(=N)N)NC1=O` is reported as 0.42 µM (Melanocortin receptor 3 (MC3R, Homo sapiens, UniProt P41968); ligand displacement; radioligand).
`CCN1CCN(c2c(Cl)cccc2NC(=O)c2ccc(Br)o2)CC1` has an IC50 of 0.49 µM (Mitogen-activated protein kinase 8 (MAPK8, Homo sapiens, UniProt P45983); enzyme activity; inhibitor; TR-FRET).
`O=C(O)c1cccnc1Nc1cccc(C(F)(F)F)c1` has an IC50 of 13 µM (Delta-aminolevulinic acid dehydratase C162A/K59N; enzyme activity; inhibitor; absorbance; pH 8; with preincubation).
`CCOC(=O)c1nn(C(=O)c2cccc(C)c2)c2ccccc2c1=O` has an IC50 of 0.21 µM (ELANE; enzyme activity; inhibitor; fluorescence).
`CN1CCN(c2ccc(Nc3ncc4cc(C#N)c(=O)n(C5CCCC5)c4n3)cc2)CC1` gave an IC50 of 2.25 µM (ROS1; enzyme activity; inhibitor).
